Compound activity: PubChem BioAssay, The Scripps Research Institute Molecular Screening Center
Rows were chosen to be rich in hits. Some 0.75% of all compounds tested hit in one or more screens of this group.
ZTA counter: counter-screen for EBNA-1 inhibitors: inhibitors of Epstein-Barr virus ZTA; hit rate 0.15% among 320,000; inhibition, % at 11 µM; P03206; ZTA-DNA binding, fluorescence polarization; in the data active means inhibition above about 33%
Target sequence (P03206 whole entry, looked up): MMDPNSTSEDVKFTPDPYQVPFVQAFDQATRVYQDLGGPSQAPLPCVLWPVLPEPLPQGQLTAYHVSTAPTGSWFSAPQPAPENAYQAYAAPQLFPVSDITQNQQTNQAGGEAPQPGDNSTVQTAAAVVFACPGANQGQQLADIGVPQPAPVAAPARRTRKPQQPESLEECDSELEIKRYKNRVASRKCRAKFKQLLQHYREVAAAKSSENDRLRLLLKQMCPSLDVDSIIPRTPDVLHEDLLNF
ASAP1 GAP inh: ASAP1 ArfGAP inhibition. AID 624377. inhibition, % at 16.5 µM. hit rate 0.19% among 360,000. ASAP1-stimulated ARF1 GTP hydrolysis, GDP FP detection. Q9ULH1; in the data active means inhibition above about 25%
EBNA-1 inhibitor: blocks EBNA-1 binding to DNA; EBNA-1 DNA binding, fluorescence polarization; inhibition, % at 14.8 µM; hit rate 0.34% among 300,000; in the data active means inhibition above about 28%
ARFGAP1 inhibitor: inhibitors of rat ARFGAP1 | Arfgap1-stimulated ARF1 GTP hydrolysis, GDP FP detection | inhibition, % at 16.5 µM | hit rate 0.26% among 360,000;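 active means inhibition above a per-plate limit, mean inhibition of low control wells plus 3 SD, cut at about 25% in these data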
Target sequence (Q62848 1-136 limits assumed): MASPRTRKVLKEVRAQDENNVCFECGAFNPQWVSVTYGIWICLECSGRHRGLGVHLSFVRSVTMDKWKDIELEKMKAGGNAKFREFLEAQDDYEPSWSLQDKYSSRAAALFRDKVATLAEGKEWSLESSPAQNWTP
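material = rat Arfgap1 catalytic domain, aa 1-136 | also added = human ARF1(Δ1-17)-GTP substrate | compound dosing = one concentration, 16.5 µM, DMSO 1.26% | times = GTP hydrolysis reaction 2 h at 25 °C | measured by = FP, GDP Alexa 633 tracer displaced from anti-GDP antibody, 620/688 nm | evaluation = percent inhibition of Arfgap1-stimulated GTP hydrolysis | replication = single well per compound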
EBNA-1 confirm: EBNA-1 (EBV) inhibition, confirmation. hit rate 35% among 830. Recombinant EBNA-1 DBD, Cy5-DNA fluorescence polarization. inhibition, % at 14.8 µM. shares compounds with EBNA-1 inhibitor;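 active means mean inhibition across replicates above a set limit taken from the earlier primary screen, cut at about 28% in these data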
ZTA DNA inh trip: blocks Epstein-Barr virus ZTA in triplicate, EBNA-1 counter-screen; shares compounds with EBNA-1 inhibitor; Zta-ZRE DNA binding, Cy5 fluorescence polarization; inhibition, % at 11.1 µM; 830 tested, under 10 active; AID 2328;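 active means mean inhibition over triplicates above a set limit taken from the primary EBNA-1 screen, cut at about 37% in these data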;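 further: purified full length Zta protein with Cy5 labeled ZRE DNA probe; inhibitors lower polarization by freeing the labeled DNA probe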
Numbers stand for hits; 0 = inactive; - = not tested or not shown; + = active, no number.

SMILES	ZTA counter	ASAP1 GAP inh	EBNA-1 inhibitor	ARFGAP1 inhibitor	EBNA-1 confirm	ZTA DNA inh trip
O=C(NCCN1CCCC1)c1ccc(Cn2c(=S)[nH]c3cc4c(cc3c2=O)OCO4)cc1	0	0	0	0	-	-
Cc1ccc(C(=O)COC(=O)CNC(=O)c2ccc(N3C(=O)c4ccccc4C3=O)cc2)cc1C	0	0	29.0	0	0	0
COc1ccccc1NC(=O)Nc1ccc(C(N)=O)cc1	0	0	46	0	0	0
Cc1ccc(NC(=S)N/N=C/c2c(C)nn(-c3ccccc3)c2N2CCCC2)cc1	0	0	39	0	0	0
CCOc1ccc(/C=C/C(=O)Nc2ccccc2C(F)(F)F)cc1	0	0	0	0	-	-
COc1ccc2c(c1)[C@@H](NC(=O)c1ccncc1)[C@H](C)[C@H]2c1ccccc1	-	0	-	0	-	-
CO/N=C(/c1nonc1N)N1CCN(c2ccc([N+](=O)[O-])cc2)CC1	0	0	33	0	0	0
Nc1[nH]c(C(=O)c2ccccc2)c(-c2cccnc2)c1C(=O)c1ccccc1	-	0	-	0	-	-
CCOc1ccc(/C=N/NC(=O)c2ccc(CSc3nc4ccccc4[nH]3)cc2)cc1	0	0	32.8	0	39.1	0
NC(=O)c1nn(-c2ccccc2)nc1NC(=O)Cn1nnc(-c2ccccc2)n1	0	0	45.9	0	0	0
C=CCNC(=O)c1ccc(Cn2c(=S)[nH]c3cc4c(cc3c2=O)OCO4)cc1	0	0	33	0	0	0
CCN(CC)c1ccc(C=Nc2ccc(C)cc2)c(O)c1	0	0	0	0	-	-
CCNC(=O)N1CCN(c2ccc(N3CCN(Cc4ccccc4)[C@H](C)C3)c(C)c2)[C@H](C)C1	-	0	-	0	-	-
Cc1csc2ncnc(N3CCN(C(=S)Nc4ccc(C(F)(F)F)cc4)CC3)c12	0	0	46.9	0	0	0
COc1ccc(OC)c(Nc2nc(NCCO)c3ccccc3n2)c1	0	0	0	0	-	-
Cc1ccnc(SCC(=O)N2CCc3ccccc32)n1	0	0	32	0	0	0
N#C/C(=C\c1ccco1)c1nc2ccccc2s1	0	0	0	0	-	-
COc1ccc(Cc2nnc(NC(=O)Nc3ccccc3)s2)cc1OC	0	0	60	0	0	0
CC(=O)c1cccc(NC(=S)N2CCN(CCN3C(=O)c4cccc5cccc(c45)C3=O)CC2)c1	0	0	34	0	0	0
C[C@H](CO)N1C[C@H](C)[C@@H](CN(C)C(=O)Nc2ccc(N3CCN(C)CC3)cc2)OCc2cn(nn2)CCCC1=O	-	0	-	0	-	-
CC(=O)Nc1ccc(NC(=O)C(C)OC(=O)c2oc3ccccc3c2C)cc1 (configuration not stated)	0	0	80	0	118	0
Cc1[nH]c2ccccc2c1CC(=O)Nc1ccc(Nc2cccnc2)c(-c2cc(C(F)(F)F)cc(C(F)(F)F)c2)c1	-	0	-	0	-	-
COc1ccc(OC)c(NC(=O)COC(=O)/C=C/c2ccc(Cl)cc2)c1	0	0	42	0	0	0
CCc1cc(C(=O)N(CC(C)C)c2c(N)n(Cc3ccccc3)c(=O)[nH]c2=O)sc1C	0	0	33.1	0	0	0
O=C1C(Cl)=C(N2CCC(C(=O)O)CC2)C(=O)c2ccccc21	0	-	0	-	-	-
SMILES	ZTA counter	ASAP1 GAP inh	EBNA-1 inhibitor	ARFGAP1 inhibitor	EBNA-1 confirm	ZTA DNA inh trip
COc1ccc(-c2ccc(C#N)c(SCC(=O)NCCc3ccccc3)n2)cc1OC	0	-	28.1	-	0	0
O=C(CSc1nc2ccccc2c(=O)n1-c1ccccc1)c1cccc([N+](=O)[O-])c1	0	0	32	0	0	0
CCOc1ccc2oc(C(=O)NNC(=O)c3ccccc3O)c(C)c2c1	0	0	72.8	0	0	0
CN(CC(=O)Nc1ccc2c(c1)OCO2)CC(=O)Nc1ccc(F)c(F)c1F	-	0	-	0	-	-
O=C(N[C@@H](Cc1cccnc1)C(=O)N1CCC[C@H]1C(=O)NC1CCCC1)C1CCCC1	-	0	-	0	-	-
COC(=O)c1cc(NC(=O)Cn2c(=O)oc3ccccc32)cc(C(=O)OC)c1	0	0	65	0	38	0
COc1cc(/C=C(/C#N)c2nc3ccccc3[nH]2)ccc1OCc1ccc(C(=O)O)o1	0	0	0	0	-	-
